# From ChEMBL document CHEMBL1128681, “Studies on the monoamine oxidase (MAO)-catalyzed oxidation of phenyl-substituted 1-methyl-4-phenoxy-1,2,3,6-tetrahydropyridine derivatives: factors contributing to MAO-A and MAO-B selectivity” (J Med Chem, 1995)
# B1: Amine oxidase [flavin-containing] B (Bos taurus) (protein)
# chain: MSSKCDVVVVGGGISGMAAAKLLHDSGLNVIVLEARDRVGGRTYTLRNQKVKYVDLGGSYVGPTQNHILRLSKELGLETYKVNEVERLIHHTKGKSYPFRGSFPSVWNPITYLDHNNLWRTMDDMGREIPSDAPWKAPLAEQWDLMTMKELLDKICWTESSKQLAILFVNLCVTAEIHEVSALWFLWYVKQCGGTTRIFSTSNGGQERKFVGGSGQVSERIMDLLGDRVKLERPVIHIDQTGENVLVETLNHELYEAKYVISAVPPVLGMKIHFNPPLPMMRNQLITRVPLGSVIKSIVYYKEPFWRNMDYCGSMIIEGEEAPVAYALDDTKPDGSYPAIIGFILAHKARKLARLTKEERLKKLCDLYAKVLGSQEALHPVHYEEKNWCEEQYSGGCYTSYFPPGIMTQYGRVLRQPVGRIYFAGTETATHWSGYMEGAVEAGERAAREILHAMGKIPEDEIWLPEPESVDVPAKPITTTFLQRHLPSVPGLLKLIGLTTIFSATALGFLAHKRGLLVRI
# B2: Amine oxidase [flavin-containing] A (Homo sapiens) (protein)
# chain: MENQEKASIAGHMFDVVVIGGGISGLSAAKLLTEYGVSVLVLEARDRVGGRTYTIRNEHVDYVDVGGAYVGPTQNRILRLSKELGIETYKVNVSERLVQYVKGKTYPFRGAFPPVWNPIAYLDYNNLWRTIDNMGKEIPTDAPWEAQHADKWDKMTMKELIDKICWTKTARRFAYLFVNINVTSEPHEVSALWFLWYVKQCGGTTRIFSVTNGGQERKFVGGSGQVSERIMDLLGDQVKLNHPVTHVDQSSDNIIIETLNHEHYECKYVINAIPPTLTAKIHFRPELPAERNQLIQRLPMGAVIKCMMYYKEAFWKKKDYCGCMIIEDEDAPISITLDDTKPDGSLPAIMGFILARKADRLAKLHKEIRKKKICELYAKVLGSQEALHPVHYEEKNWCEEQYSGGCYTAYFPPGIMTQYGRVIRQPVGRIFFAGTETATKWSGYMEGAVEAGERAAREVLNGLGKVTEKDIWVQEPESKDVPAVEITHTFWERNLPSVSGLLKIIGFSTSVTALGFVLYKYKLLPRS
# How the values were obtained:
# [1] = substrate: Cc1ccc(OC2=CCN(C)CC2)cc1; assay: (§1) Michaelis-Menten constant for Monoamine oxidase B catalyzed oxidation (KM).; design: species or system Bos taurus
# Outline: (§2)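 MAO-B at 0.08 μM final; activity was calibrated with MPTP at 30 °C and the preparation was stored at –15 °C. Substrate range 100–2000 μM in 100 mM sodium phosphate pH 7.4, with spectrophotometric initial oxidation rates. KM and kcat derived from double-reciprocal plots, and kcat/KM calculated from them.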
# [2] = substrate: CN1CC=C(Oc2cccc(-c3ccccc3)c2)CC1; assay: as §1; design: species or system Bos taurus; outline: as §2
# [3] = substrate: Cc1cccc(OC2=CCN(C)CC2)c1; assay: as §1; design: species or system Bos taurus; outline: as §2
# [4] = substrate: CN1CC=C(Oc2ccccc2Cl)CC1; assay: as §1; design: species or system Bos taurus; outline: as §2
# [5] = substrate: Cc1ccccc1OC1=CCN(C)CC1; assay: as §1; design: species or system Bos taurus; outline: as §2
# [6] = substrate: COc1cccc(OC2=CCN(C)CC2)c1; assay: as §1; design: species or system Bos taurus; outline: as §2
# [7] = substrate: CN1CC=C(Oc2cccc(Cl)c2)CC1; assay: as §1; design: species or system Bos taurus; outline: as §2
# [8] = substrate: CN1CC=C(Oc2ccccc2-c2ccccc2)CC1; assay: as §1; design: species or system Bos taurus; outline: as §2
# [9] = substrate: COc1ccccc1OC1=CCN(C)CC1; assay: as §1; design: species or system Bos taurus; outline: as §2
# [10] = substrate: CN1CC=C(Cc2ccccc2)CC1; assay: as §1; design: species or system Bos taurus; outline: as §2
# [11] = substrate: CN1CC=C(Oc2ccccc2[N+](=O)[O-])CC1; assay: as §1; design: species or system Bos taurus; outline: as §2
# [12] = substrate: CN1CC=C(Oc2ccc(Cl)cc2)CC1; assay: as §1; design: species or system Bos taurus; outline: as §2
# [13] = substrate: CN1CC=C(Oc2ccc([N+](=O)[O-])cc2)CC1; assay: as §1; design: species or system Bos taurus; outline: as §2
# [14] = substrate: CN1CC=C(Oc2cccc([N+](=O)[O-])c2)CC1; assay: as §1; design: species or system Bos taurus; outline: as §2
# [15] = substrate: COc1ccc(OC2=CCN(C)CC2)cc1; assay: as §1; design: species or system Bos taurus; outline: as §2
# [16] = substrate: Cc1ccc(OC2=CCN(C)CC2)cc1; assay: (§3) Michaelis-Menten constant for Monoamine oxidase A-catalyzed oxidation (KM).
# Outline: (§4)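 MAO-A at 0.16 μM final, raised to 0.32 μM for one slowly oxidized substrate. The MAO-A preparation was diluted with 3 volumes of phosphate buffer just before use, and its activity was re-checked bimonthly with kynuramine at 30 °C. Substrates at 100–2000 μM in 100 mM sodium phosphate pH 7.4; initial rates by spectrophotometry. kcat and KM from double-reciprocal plots; kcat/KM as their ratio.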
# [17] = substrate: CN1CC=C(Oc2cccc(-c3ccccc3)c2)CC1; assay: as §3; outline: as §4
# [18] = substrate: Cc1cccc(OC2=CCN(C)CC2)c1; assay: as §3; outline: as §4
# [19] = substrate: CN1CC=C(Oc2ccccc2Cl)CC1; assay: as §3; outline: as §4
# [20] = substrate: Cc1ccccc1OC1=CCN(C)CC1; assay: as §3; outline: as §4
# [21] = substrate: COc1cccc(OC2=CCN(C)CC2)c1; assay: as §3; outline: as §4
# [22] = substrate: CN1CC=C(Oc2cccc(Cl)c2)CC1; assay: as §3; outline: as §4
# [23] = substrate: CN1CC=C(Oc2ccccc2-c2ccccc2)CC1; assay: as §3; outline: as §4
# [24] = substrate: COc1ccccc1OC1=CCN(C)CC1; assay: as §3; outline: as §4
# [25] = substrate: CN1CC=C(Cc2ccccc2)CC1; assay: as §3; outline: as §4
# [26] = substrate: CN1CC=C(Oc2ccccc2[N+](=O)[O-])CC1; assay: as §3; outline: as §4
# [27] = substrate: CN1CC=C(Oc2ccc(Cl)cc2)CC1; assay: as §3; outline: as §4
# [28] = substrate: CN1CC=C(Oc2ccc([N+](=O)[O-])cc2)CC1; assay: as §3; outline: as §4
# [29] = substrate: CN1CC=C(Oc2cccc([N+](=O)[O-])c2)CC1; assay: as §3; outline: as §4
# [30] = substrate: COc1ccc(OC2=CCN(C)CC2)cc1; assay: as §3; outline: as §4
protein,measurement,setting,value
B1,Km,[1],106 µM
same,kcat,[1],3.57 s⁻¹
same,kcat/Km,[1],33600 M⁻¹ s⁻¹
same,Km,[2],346 µM
same,kcat,[2],3.67 s⁻¹
same,kcat/Km,[2],10600 M⁻¹ s⁻¹
same,Km,[3],116 µM
same,kcat,[3],3.37 s⁻¹
same,kcat/Km,[3],29100 M⁻¹ s⁻¹
same,Km,[4],220 µM
same,kcat,[4],3.02 s⁻¹
same,kcat/Km,[4],13700 M⁻¹ s⁻¹
same,Km,[5],98 µM
same,kcat,[5],2.92 s⁻¹
same,kcat/Km,[5],29700 M⁻¹ s⁻¹
same,Km,[6],337 µM
same,kcat,[6],4.05 s⁻¹
same,kcat/Km,[6],12000 M⁻¹ s⁻¹
same,Km,[7],308 µM
same,kcat,[7],3.73 s⁻¹
same,kcat/Km,[7],12200 M⁻¹ s⁻¹
same,Km,[8],691 µM
same,kcat,[8],1.52 s⁻¹
same,kcat/Km,[8],2200 M⁻¹ s⁻¹
same,Km,[9],313 µM
same,kcat,[9],5.7 s⁻¹
same,kcat/Km,[9],12400 M⁻¹ s⁻¹
same,Km,[10],180 µM
same,kcat,[10],10.7 s⁻¹
same,kcat/Km,[10],59700 M⁻¹ s⁻¹
same,Km,[11],86 µM
same,kcat,[11],1.13 s⁻¹
same,kcat/Km,[11],13100 M⁻¹ s⁻¹
same,Km,[12],254 µM
same,kcat,[12],5.93 s⁻¹
same,kcat/Km,[12],23400 M⁻¹ s⁻¹
same,Km,[13],443 µM
same,kcat,[13],1.4 s⁻¹
same,kcat/Km,[13],3180 M⁻¹ s⁻¹
same,Km,[14],105 µM
same,kcat,[14],2.47 s⁻¹
same,kcat/Km,[14],23500 M⁻¹ s⁻¹
same,Km,[15],474 µM
same,kcat,[15],5.9 s⁻¹
same,kcat/Km,[15],12400 M⁻¹ s⁻¹
B2,Km,[16],129 µM
same,kcat,[16],1.3 s⁻¹
same,kcat/Km,[16],10000 M⁻¹ s⁻¹
same,Km,[17],232 µM
same,kcat,[17],21.5 s⁻¹
same,kcat/Km,[17],92800 M⁻¹ s⁻¹
same,Km,[18],212 µM
same,kcat,[18],7.18 s⁻¹
same,kcat/Km,[18],33900 M⁻¹ s⁻¹
same,Km,[19],83 µM
same,kcat,[19],3.4 s⁻¹
same,kcat/Km,[19],41000 M⁻¹ s⁻¹
same,Km,[20],108 µM
same,kcat,[20],4.5 s⁻¹
same,kcat/Km,[20],41700 M⁻¹ s⁻¹
same,Km,[21],176 µM
same,kcat,[21],8.2 s⁻¹
same,kcat/Km,[21],46600 M⁻¹ s⁻¹
same,Km,[22],82 µM
same,kcat,[22],5.97 s⁻¹
same,kcat/Km,[22],72800 M⁻¹ s⁻¹
same,Km,[23],426 µM
same,kcat,[23],4.08 s⁻¹
same,kcat/Km,[23],9580 M⁻¹ s⁻¹
same,Km,[24],75 µM
same,kcat,[24],0.95 s⁻¹
same,kcat/Km,[24],12700 M⁻¹ s⁻¹
same,Km,[25],103 µM
same,kcat,[25],0.467 s⁻¹
same,kcat/Km,[25],4600 M⁻¹ s⁻¹
same,Km,[26],306 µM
same,kcat,[26],6.83 s⁻¹
same,kcat/Km,[26],22300 M⁻¹ s⁻¹
same,Km,[27],63 µM
same,kcat,[27],3.15 s⁻¹
same,kcat/Km,[27],50100 M⁻¹ s⁻¹
same,Km,[28],169 µM
same,kcat,[28],1.37 s⁻¹
same,kcat/Km,[28],8050 M⁻¹ s⁻¹
same,Km,[29],174 µM
same,kcat,[29],4.95 s⁻¹
same,kcat/Km,[29],28500 M⁻¹ s⁻¹
same,Km,[30],47 µM
same,kcat,[30],1.22 s⁻¹
same,kcat/Km,[30],25800 M⁻¹ s⁻¹
